Experimental data: ChEMBL document CHEMBL1147714, “1,3,5-Trisubstituted aryls as highly selective PPARdelta agonists” (Bioorg Med Chem Lett, 2006)

What was measured:
[1] = target: T1, Peroxisome proliferator-activated receptor alpha (Homo sapiens, UniProt Q07869); assay: Effect on human PPARalpha transactivation in 293T cells; format: functional, cell-based
T1 sequence (Q07869 whole entry): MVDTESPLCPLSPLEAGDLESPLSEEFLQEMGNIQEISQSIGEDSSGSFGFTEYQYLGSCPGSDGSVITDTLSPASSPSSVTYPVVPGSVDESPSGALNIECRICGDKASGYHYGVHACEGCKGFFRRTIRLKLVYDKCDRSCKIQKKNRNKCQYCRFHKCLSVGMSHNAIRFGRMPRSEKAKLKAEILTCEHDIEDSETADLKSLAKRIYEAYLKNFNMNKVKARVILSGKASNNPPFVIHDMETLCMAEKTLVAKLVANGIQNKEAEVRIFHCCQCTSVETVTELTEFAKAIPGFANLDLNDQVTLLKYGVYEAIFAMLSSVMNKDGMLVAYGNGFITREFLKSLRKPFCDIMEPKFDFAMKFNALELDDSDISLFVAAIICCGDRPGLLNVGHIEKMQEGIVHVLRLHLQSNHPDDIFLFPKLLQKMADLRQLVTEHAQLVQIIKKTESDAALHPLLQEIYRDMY
In short: (§1)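 293T cells transfected for 6 h (Fugene6) with a GAL4 DNA-binding domain–PPAR ligand-binding domain fusion plasmid and pG5-Luc reporter (5 GAL4-binding sites, TATA box, firefly luciferase). Compounds were then added at 1× final concentration in 1% DMSO for 18-20 h at 37 °C. Cells were lysed with Britelite for luciferase read-out.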

[2] = target: T2, Peroxisome proliferator-activated receptor gamma (Homo sapiens, UniProt P37231); assay: Effect on human PPARgamma transactivation in 293T cells; format: functional, cell-based
T2 sequence (P37231 whole entry): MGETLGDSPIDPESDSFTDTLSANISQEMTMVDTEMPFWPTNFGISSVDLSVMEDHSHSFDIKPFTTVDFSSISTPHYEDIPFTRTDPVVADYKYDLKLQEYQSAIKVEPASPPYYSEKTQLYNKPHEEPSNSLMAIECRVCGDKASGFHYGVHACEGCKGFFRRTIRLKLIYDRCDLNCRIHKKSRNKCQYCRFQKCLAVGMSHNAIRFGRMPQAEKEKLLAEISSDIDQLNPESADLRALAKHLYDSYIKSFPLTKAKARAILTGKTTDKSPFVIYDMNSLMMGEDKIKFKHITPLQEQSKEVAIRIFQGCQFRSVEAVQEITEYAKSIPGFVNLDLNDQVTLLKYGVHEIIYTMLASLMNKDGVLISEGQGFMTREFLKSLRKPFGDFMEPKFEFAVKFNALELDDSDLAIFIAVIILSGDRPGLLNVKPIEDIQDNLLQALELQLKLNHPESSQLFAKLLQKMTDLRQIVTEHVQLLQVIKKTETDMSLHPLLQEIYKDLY

[3] = target: T3, Peroxisome proliferator-activated receptor delta (Homo sapiens, UniProt Q03181); assay: Effect on human PPARdelta transactivation in 293T cells; format: functional, cell-based
T3 sequence (Q03181 whole entry): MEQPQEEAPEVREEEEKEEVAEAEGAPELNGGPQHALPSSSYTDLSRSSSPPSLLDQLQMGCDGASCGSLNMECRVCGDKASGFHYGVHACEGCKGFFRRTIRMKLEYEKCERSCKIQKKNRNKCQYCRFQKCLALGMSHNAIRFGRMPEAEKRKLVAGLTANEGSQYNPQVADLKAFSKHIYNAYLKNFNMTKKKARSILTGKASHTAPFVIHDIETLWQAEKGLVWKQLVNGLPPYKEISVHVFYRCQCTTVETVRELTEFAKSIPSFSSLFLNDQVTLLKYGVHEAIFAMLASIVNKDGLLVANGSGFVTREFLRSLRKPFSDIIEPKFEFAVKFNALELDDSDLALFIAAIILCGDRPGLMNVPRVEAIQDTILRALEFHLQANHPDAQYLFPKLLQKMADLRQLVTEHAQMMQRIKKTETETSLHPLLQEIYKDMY

[4] = target: T4, Peroxisome proliferator-activated receptor gamma (Homo sapiens) (UniProt P37231); assay: Effect on human PPARgamma transactivation in 293T cells relative to rosiglitazone; format: functional, cell-based; in short: as §1
T4 sequence (whole entry): T2 sequence (P37231 whole entry)

[5] = species: Mus musculus; assay: Stability in mouse liver microsome; format: ADME
[6] = system: Liver microsomes; assay: Stability in rat liver microsome; format: ADME
[7] = system: Liver microsomes; assay: Stability in human liver microsome; format: ADME
[8] = Bioavailability in mouse at 10 mg/kg, po; format: ADME, organism-based; details: in vivo
In short: (§2)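 Mice received a single oral dose of 10 mpk, given as a suspension in 0.5% CMC. Bioavailability, Cmax and half-life were obtained from this pharmacokinetic study.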

[9] = Cmax in mouse at 10 mg/kg, po; format: ADME, organism-based; parameters: dose 10 mg/kg, route oral; details: in vivo; in short: as §2
[10] = Half life in mouse at 10 mg/kg, po; format: ADME, organism-based; parameters: dose 10 mg/kg, route oral; details: in vivo; in short: as §2

Structure (SMILES) | EC50 [1] [nM] | EC50 [2] [nM] | EC50 [3] [nM] | also measured
Cc1cc(OCc2cc(-c3ccc(N(C)C)cc3)cc(-c3ccc(N(C)C)cc3)c2)ccc1OCC(=O)O | > 10000 | > 10000 | 490 | –
Cc1cc(OCc2cc(-c3ccc(C(F)(F)F)cc3)nc(-c3ccc(C(F)(F)F)cc3)n2)ccc1OCC(=O)O | > 10000 | > 10000 | 30 | –
Cc1ccc(-c2cc(COc3ccc(OCC(=O)O)c(C)c3)cc(-c3ccc(C(F)(F)F)cc3)c2)cc1 | > 10000 | > 10000 | 70 | –
COc1ccc(-c2cc(-c3ccc(OC)cc3)nc(COc3ccc(OCC(=O)O)c(C)c3)n2)cc1 | > 10000 | > 10000 | 110 | –
COc1ccc(-c2ccc(COc3ccc(OCC(=O)O)c(C)c3)cc2-c2ccc(OC)cc2)cc1 | > 10000 | > 10000 | > 10000 | –
O=C(O)Cc1ccc(SCc2cc(-c3ccc(C(F)(F)F)cc3)cc(-c3ccc(C(F)(F)F)cc3)c2)c(Cl)c1 | > 10000 | > 10000 | 160 | –
O=C(O)COc1ccc(OCc2cc(-c3ccccc3)cc(-c3ccccc3)c2)cc1 | > 10000 | 1200 | 970 | –
COc1ccc(-c2cc(COc3ccc(OCC(=O)O)c(C)c3)cc(-c3ccc(C(F)(F)F)cc3)c2)cc1 | > 10000 | > 10000 | 70 | –
COc1ccc(-c2cc(COc3ccc(OCC(=O)O)c(C)c3)cc(-c3ccc(OC)cc3)c2)cc1 | > 10000 | > 10000 | 350 | –
Cc1cc(OCc2ccc(-c3ccc(OC(F)(F)F)cc3)c(-c3ccc(OC(F)(F)F)cc3)c2)ccc1OCC(=O)O | > 10000 | > 10000 | > 10000 | –
Cc1cc(OCC(=O)O)ccc1OCc1cc(-c2ccc(C(F)(F)F)cc2)cc(-c2ccc(C(F)(F)F)cc2)c1 | 3330 | > 10000 | 70 | –
Cc1cc(OCc2cc(-c3ccc(OC(F)(F)F)cc3)cc(-c3ccc(C(F)(F)F)cc3)c2)ccc1OCC(=O)O | > 10000 | > 10000 | 60 | –
Cc1cc(OCc2cc(-c3ccccc3)cc(-c3ccccc3)c2)ccc1OCC(=O)O | > 10000 | 740 | 560 | Efficacy [4]: 30%
Cc1cc(OCc2cc(-c3ccc(C(F)(F)F)cc3)cc(-c3cccc(C(F)(F)F)c3)c2)ccc1OCC(=O)O | > 10000 | > 10000 | 560 | –
Cc1cc(OCc2cc(-c3ccc(C(F)(F)F)cc3)cc(-c3ccc(C(F)(F)F)cc3)c2)ccc1OCC(=O)O | > 10000 | > 10000 | 10 | Stability [5]: Stable; Stability [6]: Stable; Stability [7]: Stable; bioavailability [8]: > 50%; Cmax [9]: > 4 µM; half-life [10]: 3 h
Cc1cc(OCc2nc(-c3ccc(C(F)(F)F)cc3)cc(-c3ccc(C(F)(F)F)cc3)n2)ccc1OCC(=O)O | > 10000 | > 10000 | 40 | –
CC(C)(Oc1ccc(OCc2cc(-c3ccc(C(F)(F)F)cc3)cc(-c3ccc(C(F)(F)F)cc3)c2)cc1)C(=O)O | 730 | 370 | 50 | –
Cc1cc(OCc2ccc(-c3ccc(C(F)(F)F)cc3)c(-c3ccc(C(F)(F)F)cc3)n2)ccc1OCC(=O)O | > 10000 | > 10000 | > 10000 | –
Cc1cc(OCc2cc(-c3ccc(-c4ccccc4)cc3)cc(-c3ccc(C(F)(F)F)cc3)c2)ccc1OCC(=O)O | > 10000 | > 10000 | 60 | –
Cc1cc(OCc2cc(-c3ccc(OC(F)(F)F)cc3)cc(-c3ccc(OC(F)(F)F)cc3)c2)ccc1OCC(=O)O | > 10000 | > 10000 | 30 | –
O=C(O)COc1ccc(OCc2cc(-c3ccc(C(F)(F)F)cc3)cc(-c3ccc(C(F)(F)F)cc3)c2)cc1 | 1640 | > 10000 | 110 | –
Cc1cc(OCc2cc(-c3ccc(Cl)cc3)cc(-c3ccc(Cl)cc3)c2)ccc1OCC(=O)O | > 10000 | > 10000 | 110 | –
Cc1cc(OCc2cc(-c3ccc(OC(F)(F)F)cc3)nc(-c3ccc(OC(F)(F)F)cc3)n2)ccc1OCC(=O)O | > 10000 | > 10000 | 40 | Stability [5]: Stable; Stability [6]: Stable; Stability [7]: Stable; bioavailability [8]: > 50%; Cmax [9]: > 4 µM; half-life [10]: 3 h
Cc1cc(OCc2nc(-c3ccc(OC(F)(F)F)cc3)cc(-c3ccc(OC(F)(F)F)cc3)n2)ccc1OCC(=O)O | > 10000 | > 10000 | 90 | –
O=C(O)Cc1ccc(OCc2cc(-c3ccc(C(F)(F)F)cc3)cc(-c3ccc(C(F)(F)F)cc3)c2)c(Cl)c1 | > 10000 | > 10000 | 540 | –
COc1ccc(-c2cc(COc3ccc(OCC(=O)O)c(C)c3)nc(-c3ccc(OC)cc3)n2)cc1 | > 10000 | > 10000 | 210 | –
Cc1cc(SCc2cc(-c3ccc(C(F)(F)F)cc3)cc(-c3ccc(C(F)(F)F)cc3)c2)ccc1OCC(=O)O | > 10000 | > 10000 | 30 | –
